From the RNAGym collection of RNA variant scans (doi:10.1126/science.aae0568)
This sample holds only a part of the variants without activity.

B1: tRNA (parent)
chain: GUUCCGUUGGCGUAAUGGUAACGCGUCUCCCUCCUAAGGAGAAGACUGCGGGUUCGAGUCCCGUACGGAACG

Variants of: B1
Test: yeast fitness relative to wild type (ratio to wild type); higher = fitter; tRNA-Arg(CCU), competitive growth, 37 C, YPD
How it was run: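 Variants of the tRNA-Arg(CCU) gene, chemically synthesised with a 3% per-site mutation rate at 69 sites, were placed at the native genomic locus in Saccharomyces cerevisiae. The pooled strains were competed in YPD at 37°C for 24 hours in six parallel replicates. Gene amplicons from the start population and from each end population were read by 100-nucleotide paired-end sequencing. Darwinian fitness relative to wild type came from changes in genotype frequencies; genotypes needed ≥ 100 starting reads, and estimates < 0.5 were set to 0.5.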

Compared with GUUCCGUAGGCGUAAUGGUAACGCGUCUCCCUCCUAAGGAGAAGACUACGGGUUCGAGUCCCGUACGGAACG, GUUCCGUAGGCGUAAUGGUAACGCGUCUCCCUCCUAAGGAGAAGACUGCCGGUUCAAGUCCCGUACGGAACG is lower in yeast fitness: 0.666 for the first, ≤ 0.5 for the second.

First: GUUCCGUAGGCGUAAUGGUAACGCGUCUCCCUCCUAAGGAGAAGACUGCGAGUUCGAGUCCCGUACGGAACG
Second: GUUCCGUAGGCGUAAUGGUAACGCGUCUCCCUCCUAAGGAGAAGACUGCGGAUUCCAGUCCCGUACGGAACG
The yeast fitness of the first is lower: 0.63 for the first, 0.841 for the second.

First: GUUCCGUAGGCGUAAUGGUAACGCGUCUCCCUCCUAAGGAGAAGACUGCGGCUUCGAGUCCCGUACGGAACG
Second: GUUCCGUAGGCGUAAUGGUAACGCGUCUCCCUCCUAAGGAGAAGACUGCGGGUUCGAAUCCCGUACGGAACG
The yeast fitness of the first is lower: ≤ 0.5 for the first, 0.771 for the second.

First: GUUCCGUAGGCGUAAUGGUAACGCGUCUCCCUCCUAAGGAGAAGACUGCGGGUUCGAGUCCCGUACAGAACG
Second: GUUCCGUAGGCGACAUGGUAACGCGUCUCCCUCCUAAGGAGAAGACUGCGGGUUCCAGUCCCGUACGGAACG
The yeast fitness of the first is higher: 0.586 for the first, ≤ 0.5 for the second.

Going from GUUCCGUAGGCGACAAGGUAACGCGUCUCCCUCCUAAGGAGAAGACUGCGGGUUCGAGUCCCAUACAGAACG to GUUCCGUAGGCGACAAGGUAACGCGUCUCCCUCCUAAGGAGAAGACUGCGGGUUCGAGUCCCGUACAGAACG, the yeast fitness rises from ≤ 0.5 to 0.584.

GUUCCGUAGGCGACACGGUAACGCGUCUCCCUCCUAAGGAGAAGACUGCGGGUUCGAGUCCCGUACGGAACG and GUUCCGUAGGCGAAAUGCUAACGGGUCUCCCGCCUAAGGAGAAGACUGCGGGUUCGAUUCCCGUACGGAACG cannot be ordered by yeast fitness: ≤ 0.5 for the first, ≤ 0.5 for the second.

Compared with GUUCCGUAGGCGCAAUGGUAACGCGUCUCCCUCCUAAGGAGAAGACUGCGGGUUCGAGUCCCGUAUGGAACG, GUUCCGUAGGCGUAAUGGCACCGCGUCUCCCUCCUAAGGAGAAGACUGCGGGUUCGAGUCCCGUAUGGAACG is lower in yeast fitness: 0.607 for the first, ≤ 0.5 for the second.

First: GUUCCGUAGGCGUAAUGGCAACGCGUCUCCCUCCUUAGGAGAAGACUGCGGGUUCGAGUCCCGUACGGAACG
Second: GUUCCGUAGGCGUAAUGGGAAUGCGUCUCCCUCCUAAGGAGAAGACUGCGGGUUCGAAUCCCGUACGGAACG
The yeast fitness of the first is lower: ≤ 0.5 for the first, 0.568 for the second.

First: GUUCCGUAGGCGUAAUGGUAACGCGACUCCCUCCUAAGGAGAAGACUGCGGGUUCGAGUCCCGUACGGAACG
Second: GUUCCGUAGGCGUAAUGGUAACGCGACUACCUCCUAAGGAGAAGACUGCGGGUUCGAGUCCCGUCCGGACCG
The yeast fitness of the first is higher: 0.733 for the first, ≤ 0.5 for the second.

First: GUUCCGUAGGCGUAAUGGUAACGCGACUCCCUCCUAAGGAGAAGACUGCGGGUUGGAGUCCCGUACGGAACG
Second: GUUCCGUAGGCGUAAUGGUAACGCGCCUCCCUCCUAAGGAGAAGACUGCGGGUUCGAGUCCCGUACGGAACG
The yeast fitness of the first is lower: ≤ 0.5 for the first, 0.646 for the second.

First: GUUCCGUAGGCGUAAUGGUAACGCGCCUCCCUCCUAAGGAGAUGACUGCGGGUUUGAGUCCCGUACGGAACG
Second: GUUCCGUAGGCGUAAUGGUAACGCGGCUCCCUCCUAAGGAGAAGACUGCGGGUUCGAGUCCCGUACGGAACG
The yeast fitness of the first is lower: ≤ 0.5 for the first, 0.666 for the second.

GUUCCGUAGGCGUAAUGGUAACGCGUCACCGUCCUAAGGAGAAGACUGCGGGUUCGAGUACCGUACGGAACG and GUUCCGUAGGCGUAAUGGUAACGCGUCACCCUCCUAAGGAGAAGACUGCGGGUUCGAGUCCCGUAUGGAACG cannot be ordered by yeast fitness: ≤ 0.5 for the first, ≤ 0.5 for the second.

First: GUUCCGUAGGCGUAAUGGUAACGCGUCCCCCUCCUAAGGAGAAGACUGCGGGUUCGAGUCCCGUACGGAACG
Second: GUUCCGUAGGCGUAAUGGUAACGCGUCUCCCGCCUCAGGAGAAGACGGCGGGUUCGAGUCCCGUACGGAACG
The yeast fitness of the first is higher: 0.738 for the first, ≤ 0.5 for the second.

GUUCCGUAGGCGUAAUGGUAACGCGUCUCCCGCCUAGGGAGAAGACUGCGGGUUCGAGUCCCUUACGGAUCG and GUUCCGUAGGCGUAAUGGUAACGCGUCUCCCUCCUAAGGAGAAGACAGCGGGUUCGAGUACCGUACGGAACG cannot be ordered by yeast fitness: ≤ 0.5 for the first, ≤ 0.5 for the second.

First: GUUCCGUAGGCGUAAUGGUAACGCGUCUCCCUCCUAAGGAGAAGACCGCGGGUUCGCGUCCCGCACGGAACG
Second: GUUCCGUAGGCGUAAUGGUAACGCGUCUCCCUCCUAAGGAGAAGACUGCGGGUCCGAGUCCCGUACGGAACG
The yeast fitness of the first is lower: ≤ 0.5 for the first, 0.657 for the second.

Going from GUUCCGUAGGCGUAAUGGUAACGCGUCUCCCUCCUAAGGAGAAGACUGCGGGUUCGAGCCCCGUACGGAACG to GUUCCGUCGGCGUAAUGGUAACGCGUCUCCCUCCUAAGGAGAAGACUGCGGGUUCGAGUCCCGUACGGAACG, the yeast fitness rises from 0.748 to 1.03.

GUUCCGUCGGCGUCAUGGUAACGCGUGUCCCUCCUAAGGAGAAGAGUGCGGGUUCGAGUCCCGUGCGGAACG and GUUCCGUCGGCGUCAUGGUAACGCGUCUCCCUACUAAGGAGAAGAAUGCGGGUUCGAGUCCCGUACGGAACG cannot be ordered by yeast fitness: ≤ 0.5 for the first, ≤ 0.5 for the second.

GUUCCGUCGGCGUCAUGGUAACGCGUCUCCCUACUAAGGAGAAGAAUGCGGGUUCGAGUCCCGUACAGAACG and GUUCCGUCGGCGUCAUGAUAACGCGUCUCCUUCCUAAGGAGAAGGCUGCGGGUUCGAGUCCCGUACGGAACG cannot be ordered by yeast fitness: ≤ 0.5 for the first, ≤ 0.5 for the second.

First: GUUCCGUCGGCGUGAUGGUAACGCGUCUCCCUCCUAAGGAGAAGACUGCGGGUUCGAGUCCCGUACGAAACG
Second: GUUCCGUCGGCGUGAUGGUAACGCGUCUCCCACCUAAGGAGAAGACUGCGGGUUCGAGUCCCGUACGGAACG
The yeast fitness of the first is lower: 0.534 for the first, 0.538 for the second.
